Source: ChEMBL document CHEMBL2396611, “Synthesis and mechanism of hypoglycemic activity of benzothiazole derivatives” (J Med Chem, 2013)
≈ marks a conversion by molar mass, not a printed value. Calls of active or inactive are those of the source. The rule behind the calls is not given here.

What was measured:
Cytochrome P450 1A2 = target: T1, Cytochrome P450 1A2 (Homo sapiens, UniProt P05177); assay: Inhibition of CYP1A2 (unknown origin) by luminescent based assay; type: ADME
T1 sequence (P05177 whole entry): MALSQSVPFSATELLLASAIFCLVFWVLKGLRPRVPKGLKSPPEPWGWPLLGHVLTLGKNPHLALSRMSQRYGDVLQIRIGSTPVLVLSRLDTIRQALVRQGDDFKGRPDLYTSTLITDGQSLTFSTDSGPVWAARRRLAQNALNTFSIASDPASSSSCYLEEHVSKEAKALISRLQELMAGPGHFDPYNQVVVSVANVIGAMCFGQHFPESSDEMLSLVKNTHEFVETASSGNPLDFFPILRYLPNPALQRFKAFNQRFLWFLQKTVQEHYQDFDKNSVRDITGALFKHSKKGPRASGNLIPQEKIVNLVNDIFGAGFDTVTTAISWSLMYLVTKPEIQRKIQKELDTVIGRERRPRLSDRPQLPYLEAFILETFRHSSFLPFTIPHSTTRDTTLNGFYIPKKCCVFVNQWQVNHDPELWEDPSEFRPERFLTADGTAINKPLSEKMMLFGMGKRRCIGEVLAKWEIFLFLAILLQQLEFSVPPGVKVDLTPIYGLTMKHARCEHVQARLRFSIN

Cytochrome P450 2D6 = Cytochrome P450 2D6 (Homo sapiens, UniProt P10635); assay: Inhibition of CYP2D6 (unknown origin) by luminescent based assay; type: ADME
Cytochrome P450 2D6, sequence (P10635 whole entry): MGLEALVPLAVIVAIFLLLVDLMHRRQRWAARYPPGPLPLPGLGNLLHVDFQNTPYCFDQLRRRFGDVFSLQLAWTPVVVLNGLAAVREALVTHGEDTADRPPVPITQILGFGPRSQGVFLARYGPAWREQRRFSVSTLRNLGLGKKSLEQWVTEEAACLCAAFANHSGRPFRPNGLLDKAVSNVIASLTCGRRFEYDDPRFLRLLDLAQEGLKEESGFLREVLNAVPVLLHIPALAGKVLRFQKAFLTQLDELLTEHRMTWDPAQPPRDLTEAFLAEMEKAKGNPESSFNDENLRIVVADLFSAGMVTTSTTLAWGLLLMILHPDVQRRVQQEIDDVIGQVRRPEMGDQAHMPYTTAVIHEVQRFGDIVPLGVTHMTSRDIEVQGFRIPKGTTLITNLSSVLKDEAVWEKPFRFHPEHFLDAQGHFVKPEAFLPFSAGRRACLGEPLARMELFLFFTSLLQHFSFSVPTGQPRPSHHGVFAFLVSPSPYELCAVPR

Cytochrome P450 3A4 = Cytochrome P450 3A4 (Homo sapiens, UniProt P08684); assay: Inhibition of CYP3A4 (unknown origin) by luminescent based assay; type: ADME
Cytochrome P450 3A4, sequence (P08684 whole entry): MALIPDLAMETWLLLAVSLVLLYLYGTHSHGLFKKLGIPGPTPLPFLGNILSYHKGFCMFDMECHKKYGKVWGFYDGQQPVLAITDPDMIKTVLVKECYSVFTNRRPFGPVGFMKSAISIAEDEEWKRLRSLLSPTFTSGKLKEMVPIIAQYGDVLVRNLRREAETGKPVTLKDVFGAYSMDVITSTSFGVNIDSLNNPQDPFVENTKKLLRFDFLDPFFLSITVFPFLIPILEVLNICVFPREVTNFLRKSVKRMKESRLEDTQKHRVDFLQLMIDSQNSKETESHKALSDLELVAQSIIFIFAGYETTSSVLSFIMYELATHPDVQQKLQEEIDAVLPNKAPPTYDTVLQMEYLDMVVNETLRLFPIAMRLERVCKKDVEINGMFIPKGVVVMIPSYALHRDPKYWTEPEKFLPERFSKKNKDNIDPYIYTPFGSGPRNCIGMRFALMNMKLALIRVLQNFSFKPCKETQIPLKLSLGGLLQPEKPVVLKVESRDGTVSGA

[1] = Intrinsic clearance in BALB/c mouse liver microsomes at 2 uM; type: ADME, Microsome; conditions: read-out: CLH
[2] = Half life in BALB/c mouse liver microsomes at 2 uM; type: ADME, Microsome
Mus musculus [3] = assay: Antidiabetic activity in KKAy mouse assessed as reduction of blood glucose level at 30 to 75 mg/kg, sc bid for 4 days measured on day 3 relative to control; type: functional; design: scale not given: the % may be the effect or the level left; conditions: dose mg/kg 30-75; route subcutaneous
In short: (§1)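 Hyperglycemic KKAy mice injected s.c. twice daily for 4 days with compound at 30 or 75 mg/kg suspended in sesame oil; controls received sesame oil (150 µl). Blood glucose measured at the indicated times, with day-zero levels taken as 100%. n=10 per group, mean ± SEM, compared with oil-treated group.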

Mus musculus [4] = assay: Antidiabetic activity in KKAy mouse assessed as reduction of blood glucose level at 30 to 75 mg/kg, sc bid for 4 days measured on day 1 relative to control; type: functional; design: scale not given: the % may be the effect or the level left; conditions: dose mg/kg 30-75; route subcutaneous; in short: as §1
[5] = target: 5'-AMP-activated protein kinase catalytic subunit alpha-2 (Homo sapiens) (UniProt P54646); assay: Activation of human recombinant AMPK at 20 uM after 30 mins relative to control
5'-AMP-activated protein kinase catalytic subunit alpha-2 (Homo sapiens), sequence (P54646 whole entry, looked up): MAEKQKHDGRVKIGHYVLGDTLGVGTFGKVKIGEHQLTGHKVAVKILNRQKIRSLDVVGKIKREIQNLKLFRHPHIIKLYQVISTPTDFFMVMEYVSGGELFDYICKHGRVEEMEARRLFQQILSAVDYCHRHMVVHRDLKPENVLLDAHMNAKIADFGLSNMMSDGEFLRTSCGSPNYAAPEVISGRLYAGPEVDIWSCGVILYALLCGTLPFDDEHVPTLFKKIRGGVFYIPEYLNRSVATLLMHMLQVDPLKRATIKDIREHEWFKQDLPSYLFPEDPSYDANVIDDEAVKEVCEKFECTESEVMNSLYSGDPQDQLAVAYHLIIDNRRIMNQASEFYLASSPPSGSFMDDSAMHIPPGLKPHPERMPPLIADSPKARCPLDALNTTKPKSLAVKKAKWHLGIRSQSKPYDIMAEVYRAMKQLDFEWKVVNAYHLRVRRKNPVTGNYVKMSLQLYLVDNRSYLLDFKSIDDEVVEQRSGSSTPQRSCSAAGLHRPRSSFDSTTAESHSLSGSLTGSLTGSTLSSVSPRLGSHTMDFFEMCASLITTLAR
In short: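 Recombinant human full-length AMPK assayed with a commercial luminescent kit. Compound at 20 μM or DMSO vehicle (1% v/v) added to the reaction mix for 30 min at ambient temperature. Activity read by luminometer against a calibration curve; basal activity with DMSO set as 100%.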

[6] = target: 5'-AMP-activated protein kinase catalytic subunit alpha-2 (Rattus norvegicus) (UniProt Q09137); assay: Activation of AMPK in rat L6 cells assessed as increase of [3H]dGlc uptake after 5 hrs in presence of Akt/PKB inhibitor 1,3-dihydro-1-(1-((4-(6-phenyl-1Himidazo[4,5-g]quinoxalin-7-yl)phenyl)methyl)-4-piperidinyl)-2H-benzimidazol-2-one trifluoroacetate salt hydrate; type: cell-based
5'-AMP-activated protein kinase catalytic subunit alpha-2 (Rattus norvegicus), sequence (Q09137 whole entry): as the sequence (P54646 whole entry, looked up) above, with M114V, H150Q, V241I, S348T, S355M, F502V, T505S, S509N, V528A, T549A counted along it
In short: (§2)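 Myotubes treated with compound, insulin or vehicle in the absence or presence of 100 nM wortmannin or 100 nM Akt/PKB inhibitor, each added 30 min before compound or insulin. Compound C 5 μM was added 5 h before the uptake assay. Rate then measured by the standard 5-min [3H]dGlc uptake assay.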

[7] = target: 5'-AMP-activated protein kinase catalytic subunit alpha-2 (Rattus norvegicus) (UniProt Q09137); assay: Activation of AMPK in rat L6 cells assessed as increase of [3H]dGlc uptake after 5 hrs in presence of PI3K inhibitor wortmannin; type: cell-based; in short: as §2
[8] = target: 5'-AMP-activated protein kinase catalytic subunit alpha-2 (Rattus norvegicus) (UniProt Q09137); assay: Increase in AMPK-mediated myc-tagged GLUT4 translocation in rat L6 cell plasma membrane at 25 uM after 5 hrs by colorimetric analysis
In short: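 L6 lines stably carrying GLUT4myc or GLUT1myc, treated 5 h with test agent or DMSO; insulin given for 30 min. Live myotubes incubated with rabbit anti-c-Myc (1:200), washed, fixed in 3% formaldehyde, then HRP anti-rabbit IgG (1:2000). Developed with OPD and read at 492 nm to give relative surface transporter abundance.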

[9] = target: 5'-AMP-activated protein kinase catalytic subunit alpha-2 (Rattus norvegicus) (UniProt Q09137); assay: Activation of AMPK in rat L6 cells assessed as AS-160 phosphorylation at Thr642 at 250 mM after 40 mins by Western blot analysis relative to control; type: cell-based
In short: (§3)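 Fully differentiated L6 myotubes, preincubated 3 h with or without 5 μM Compound C. Test agents: compound at 25 μM for 3 h, sorbitol 250 mM for 40 min, AICAR 4 mM for 30 min. Whole-cell lysates probed by Western blot for pSer79-ACC, ACC, pThr642-AS-160, AS-160 and α-tubulin; band densities summarized, n=3, vs respective controls.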

[10] = target: 5'-AMP-activated protein kinase catalytic subunit alpha-2 (Rattus norvegicus) (UniProt Q09137); assay: Activation of AMPK in rat L6 cells assessed as ACC phosphorylation at Ser79 at 25 uM after 3 hrs by Western blot analysis relative to control; type: cell-based; in short: as §3
[11] = Solubility of the compound in water; type: physicochemical; conditions: buffer
[12] = target: 5'-AMP-activated protein kinase catalytic subunit alpha-2 (Rattus norvegicus) (UniProt Q09137); assay: Activation of AMPK in rat L6 cells assessed as increase of [3H]dGlc uptake at 25 uM up to 24 hrs; type: cell-based
In short: (§4)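 Fully differentiated L6 myotubes preincubated 24 h in αMEM with 2% FCS and 23.0 mmol/L D-glucose, then 4 h serum-free with 0.5% BSA. Compound or DMSO vehicle given for the indicated times or concentrations. Uptake read after 5 min at room temperature in PBS pH 7.4 with 0.1 mmol/L dGlc and 1.3 μCi/mL [3H]dGlc, by scintillation of SDS lysates. Zero-time basal rate set as 100%; n=6.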

L6 [13] = assay: Activation of AMPKalpha in rat L6 cells assessed as phosphorylation at Thr172 at 25 uM after 4 hrs by Western blot analysis relative to control; type: cell-based
In short: (§5)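 L6 myotubes treated 4 h with increasing compound concentrations (5 to 150 μM) or DMSO. Whole-cell lysates immunoblotted for pThr172-AMPKα, AMPKα and α-tubulin; phosphorylation expressed relative to DMSO-treated control.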

L6 [14] = assay: Activation of AMPKalpha in rat L6 cells assessed as phosphorylation at Thr172 at 15 uM after 4 hrs by Western blot analysis relative to control; type: cell-based; in short: as §5
L6 [15] = assay: Activation of AMPKalpha in rat L6 cells assessed as phosphorylation at Thr172 at 10 uM after 4 hrs by Western blot analysis relative to control; type: cell-based; in short: as §5
[16] = Lipophilicity, log P of the compound; type: physicochemical; conditions: octanol/water
L6 [17] = assay: Activation of AMPKalpha in rat L6 cells assessed as phosphorylation at Thr172 at 5 uM after 4 hrs by Western blot analysis relative to control; type: cell-based; in short: as §5
[18] = target: 5'-AMP-activated protein kinase catalytic subunit alpha-2 (Rattus norvegicus) (UniProt Q09137); assay: Activation of AMPK in rat L6 cells assessed as increase of [3H]dGlc uptake after 5 hrs; type: cell-based; in short: as §4
[19] = target: 5'-AMP-activated protein kinase catalytic subunit alpha-2 (Rattus norvegicus) (UniProt Q09137); assay: Activation of AMPK in rat L6 cells assessed as increase of [3H]dGlc uptake at 10 to 200 uM; type: cell-based; conditions: TDE = time-dependent effect; in short: as §4

inhibition (INH) (Cytochrome P450 1A2): Not Active
inhibition (INH) (Cytochrome P450 2D6): 64.4%
inhibition (INH) (Cytochrome P450 3A4): 77.1%
microsomal CLint at 2 µM [1]: 692 µL/min/mg
half-life at 2 µM [2]: 2.4 min
fold change (FC) [5]: 4.3
Activity [6]: Active
Activity [7]: Active
Activity [8]: Active
fold change (FC) [9]: 1.55
fold change (FC) [10]: 1.75
solubility [11]: 12.1 µM (≈ 4.33 µg/mL)
Activity [12]: Active
logP [16]: 4.34
Activity [18]: Dose-dependent effect
Activity [19]: tde
Structure (SMILES): CCOc1ccc2nc(SCc3nc4ccccc4s3)sc2c1
Activity (Mus musculus [3]): 50%
Activity (Mus musculus [4]): 30%
fold change (FC) (L6 [13]): 6.8
fold change (FC) (L6 [14]): 5.5
fold change (FC) (L6 [15]): 4.7
fold change (FC) (L6 [17]): 2
